From ChEMBL document CHEMBL3616379, “From carbohydrates to drug-like fragments: Rational development of novel α-amylase inhibitors” (Bioorg Med Chem, 2015) come the findings set out here.

Structures are written as SMILES. Calls of active or inactive are those of the source. The rule behind the calls is not given here. Where only a bound is given, the exact number is not on record here.

One test addresses Alpha amylase (Homo sapiens) (UniProt P0DUB6). The test is described as follows: (§1) Inhibition of alpha-amylase (unknown origin) relative to control. To be noted: concentration not given here. Also noted: concentration or dose not given beside the values.
The term inhibition denotes the share of the control response that was lost under treatment. For the molecule `Oc1cc(O)c2c(c1)O[C@@H](c1ccc(O)c(O)c1)[C@H](O)C2`, the inhibition is 16%.

On to `O=c1c(O[C@@H]2O[C@H](CO)[C@@H](O)[C@H](O)[C@H]2O)c(-c2ccc(O)c(O)c2)oc2cc(O)cc(O)c12`, for which the inhibition came to 12.2%. The same measure, in the same setting: next, `O=c1ccc2cc(O)c(O)cc2o1`: 17.4%.

For `C[C@@H]1O[C@@H](O[C@H]2[C@H](Oc3cc(O)c4c(c3)O[C@H](c3ccc(O)cc3)CC4=O)O[C@H](CO)[C@@H](O)[C@@H]2O)[C@H](O)[C@H](O)[C@H]1O`, the inhibition is 0%. On the same count and under the same terms, the result for `OC[C@H]1O[C@@H](Oc2ccc(O)cc2)[C@H](O)[C@@H](O)[C@@H]1O` reads 30%; that for `O=c1cc(-c2ccc(O)cc2)oc2cc(O)cc(O)c12`, 12.4%. On the same count and under the same terms, the result for `O=c1cc(-c2ccccc2)oc2cc(O)cc(O)c12` reads 5%. Still for that read-out and setting: next, `C[C@@H]1O[C@@H](Oc2c(-c3ccc(O)c(O)c3)oc3cc(O)cc(O)c3c2=O)[C@H](O)[C@H](O)[C@H]1O`: 37.6%; `C[C@@H]1O[C@@H](OC[C@H]2O[C@@H](Oc3c(-c4ccc(O)c(O)c4)oc4cc(O)cc(O)c4c3=O)[C@H](O)[C@@H](O)[C@@H]2O)[C@H](O)[C@H](O)[C@H]1O`: 20.1%. `Oc1cc(O)c2cc(O)c(-c3ccc(O)c(O)c3)[o+]c2c1`: the inhibition came out at 12%.

A further test deals with T1, Alpha amylase (Homo sapiens, UniProt P0DUB6).
T1 sequence (P0DUB6 whole entry): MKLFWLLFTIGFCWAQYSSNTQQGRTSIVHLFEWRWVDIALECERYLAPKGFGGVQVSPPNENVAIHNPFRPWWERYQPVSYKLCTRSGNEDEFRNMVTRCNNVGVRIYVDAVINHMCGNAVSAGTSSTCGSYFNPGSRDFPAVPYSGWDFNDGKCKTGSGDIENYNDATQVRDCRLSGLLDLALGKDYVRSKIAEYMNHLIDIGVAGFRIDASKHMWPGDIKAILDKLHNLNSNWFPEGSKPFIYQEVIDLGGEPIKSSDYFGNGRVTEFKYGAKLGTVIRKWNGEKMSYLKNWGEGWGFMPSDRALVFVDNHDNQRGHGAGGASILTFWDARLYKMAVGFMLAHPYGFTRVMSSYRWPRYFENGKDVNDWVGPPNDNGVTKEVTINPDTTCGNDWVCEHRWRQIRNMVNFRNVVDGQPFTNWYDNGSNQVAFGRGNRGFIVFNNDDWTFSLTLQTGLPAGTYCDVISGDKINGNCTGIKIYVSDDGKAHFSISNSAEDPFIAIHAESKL
Described as §1.
Conditions: not given
A word on the IC50: it is the concentration at which inhibition is half-maximal. On to `COc1cc(/C=C/C(=O)O)cc(OC)c1O` [SINAPINATE], for which the IC50 was more than 6500 µM. Still for that read-out and setting: next, `O=C(O)CCc1ccc(O)c(O)c1` [DIHYDROCAFFEIC ACID]: more than 14000 µM; `O=C(O)c1cccc(O)c1O` [2,3-DIHYDROXYBENZOIC ACID]: more than 7000 µM.

In turn, `COc1cc(/C=C/C(=O)O)ccc1O` [FERULATE] showed an IC50 of more than 5000 µM.

With `O=C(O)c1ccc(O)c(O)c1` [PROTOCATECHUIC ACID], the IC50 is more than 10000 µM. The molecule `O=c1cc(-c2ccc(O)c(O)c2)oc2cc(O[C@@H]3O[C@H](CO)[C@@H](O)[C@H](O)[C@H]3O)cc(O)c12` [GALUTEOLIN] gave an IC50 of 280 µM.

`O=C(/C=C/c1ccc(O)c(O)c1)O[C@H](Cc1ccc(O)c(O)c1)C(=O)O` [ROSMARINIC ACID] came in with an IC50 of 1400 µM. Same read-out and setting: next, `O=C(/C=C/c1ccc(O)c(O)c1)O[C@@H]1C[C@](O)(C(=O)O)C[C@@H](OC(=O)/C=C/c2ccc(O)c(O)c2)[C@H]1O`: 390 µM. Turning to `O=C1C[C@@H](c2ccc(O)cc2)Oc2cc(O)cc(O)c21` [NARINGENIN], the concentration for half-maximal inhibition (IC50) stood at 1800 µM. The same measure, in the same setting: next, `O=c1ccc2cc(O[C@@H]3O[C@H](CO)[C@@H](O)[C@H](O)[C@H]3O)c(O)cc2o1` [ESCULIN]: 1670 µM; `COc1cc2ccc(=O)oc2cc1O` [SCOPOLETIN]: 1300 µM; `O=C(/C=C/c1ccc(O)c(O)c1)O[C@@H]1C[C@@](OC(=O)/C=C/c2ccc(O)c(O)c2)(C(=O)O)C[C@@H](O)[C@@H]1O` [CYNARIN]: more than 2000 µM. `O=C(O)/C=C/c1ccc(O)c(O)c1` [CAFFEIC ACID] yielded an IC50 of 4800 µM.

`COc1ccc(CCC(=O)O)cc1OC` came in with an IC50 of more than 12000 µM. Still for that read-out and setting: next, `Oc1cc(O)c2c(c1)O[C@H](c1ccc(O)c(O)c1)[C@H](O)C2` [(-)-EPICATECHIN]: 3500 µM.

Take `O=C(O)[C@]1(O)C[C@@H](O)[C@@H](O)[C@H](O)C1` [QUINIC ACID]: the IC50 amounted to 13000 µM.

A further test deals with T2, Pancreatic alpha-amylase (Homo sapiens, UniProt P04746).
T2 sequence (P04746 whole entry): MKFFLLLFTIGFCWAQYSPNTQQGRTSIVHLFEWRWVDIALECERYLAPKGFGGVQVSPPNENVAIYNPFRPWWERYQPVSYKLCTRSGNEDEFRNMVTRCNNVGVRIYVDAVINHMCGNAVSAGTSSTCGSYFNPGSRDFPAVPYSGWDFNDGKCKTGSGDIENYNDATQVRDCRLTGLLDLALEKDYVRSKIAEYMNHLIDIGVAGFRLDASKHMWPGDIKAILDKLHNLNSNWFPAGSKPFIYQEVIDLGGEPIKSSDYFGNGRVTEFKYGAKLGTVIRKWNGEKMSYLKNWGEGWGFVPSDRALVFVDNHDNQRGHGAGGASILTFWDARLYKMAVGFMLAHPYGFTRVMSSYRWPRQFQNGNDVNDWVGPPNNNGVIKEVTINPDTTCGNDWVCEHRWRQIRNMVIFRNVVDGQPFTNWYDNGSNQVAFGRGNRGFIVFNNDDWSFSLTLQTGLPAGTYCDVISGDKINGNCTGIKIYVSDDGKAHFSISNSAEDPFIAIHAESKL
The test is described as follows: Inhibition of human pancreatic alpha-amylase expressed in Pichia pastoris using amylase as substrate preincubated with substrate for 10 mins followed by protein addition measured every 5 mins by Dixon plot analysis.
Conditions: not given
As a reminder, the Ki is the equilibrium dissociation constant of an inhibitor or competing ligand from its target. Regarding `C[C@H]1O[C@H](O[C@H]2[C@H](O)[C@@H](O)[C@@H](O[C@H]3[C@H](O)[C@@H](O)[C@@H](O[C@H]4[C@H](O)[C@@H](O)[C@@H](O[C@H]5[C@H](O)[C@@H](O)[C@@H](O)O[C@@H]5CO)O[C@@H]4CO)O[C@@H]3CO)O[C@@H]2CO)[C@H](O)[C@@H](O)[C@@H]1N[C@H]1C=C(CO)[C@@H](O[C@H]2O[C@H](CO)[C@@H](O[C@H]3O[C@H](C)[C@@H](N[C@H]4C=C(CO)[C@@H](O[C@H]5O[C@H](CO)[C@@H](O[C@H]6O[C@H](C)[C@@H](N[C@H]7C=C(CO)[C@@H](O)[C@H](O)[C@H]7O)[C@H](O)[C@H]6O)[C@H](O)[C@H]5O)[C@H](O)[C@H]4O)[C@H](O)[C@H]3O)[C@H](O)[C@H]2O)[C@H](O)[C@H]1O`, affinity was put at a Ki of 0.0143 µM. On the same count and under the same terms, next, `CC1OC(OC2C(CO)OC(OC3C(CO)OC(O)C(O)C3O)C(O)C2O)C(O)C(O)C1NC1C=C(CO)C(OC2OC(CO)C(OC3OC(CO)C(O)C(O)C3O)C(O)C2O)C(O)C1O` (stereo not drawn): 1.25 µM; `C[C@H]1O[C@H](O[C@H]2[C@H](O)[C@@H](O)[C@@H](O[C@H]3[C@H](O)[C@@H](O)[C@@H](O[C@H]4[C@H](O)[C@@H](O)[C@@H](O[C@H]5[C@H](O)[C@@H](O)[C@@H](O)O[C@@H]5CO)O[C@@H]4CO)O[C@@H]3CO)O[C@@H]2CO)[C@H](O)[C@@H](O)[C@@H]1N[C@H]1C=C(CO)[C@@H](O[C@H]2O[C@H](CO)[C@@H](O[C@H]3O[C@H](C)[C@@H](N[C@H]4C=C(CO)[C@@H](O)[C@H](O)[C@H]4O)[C@H](O)[C@H]3O)[C@H](O)[C@H]2O)[C@H](O)[C@H]1O`: 0.0147 µM.

A further test has as its target T3, Alpha-amylase 1A (Homo sapiens, UniProt P0DUB6).
T3 sequence (P0DUB6 whole entry): T1 sequence (P0DUB6 whole entry)
Kind of test: Inhibition of human salivary alpha-amylase using GalG2CNP as substrate by UV-Vis spectrophotometric analysis.
Conditions: not given
Turning to `Cc1cc(C=O)c(O)c(/C=N/N=C(/N/N=C/c2cc(C)cc(C=O)c2O)SCc2ccccc2)c1`, the IC50 result is “ND(Insoluble)”.

The test is the same for the next values; noted with them: read-out: IC50.
Consider `Cc1ccc(-c2csc(Nc3ccc(O)cc3)n2)cc1`, for which the IC50 came out at 735 µM.

With `Oc1ccc(Nc2nc(-c3ccc(O)cc3)cs2)cc1`, the IC50 turned out to be 492 µM. Still for that read-out and setting: the result for `Nc1ccc(Nc2nc(-c3ccc(Cl)cc3Cl)cs2)cc1` reads 270 µM.

Consider `O=C1S/C(=C\c2cc(Cl)ccc2O)C(=O)N1Cc1cccc([N+](=O)[O-])c1`, for which the IC50 is 50 µM. Still for that read-out and setting: next, `COc1cccc(C2NC(c3cccc(OC)c3O)C([N+](=O)[O-])C(C)(C)C2[N+](=O)[O-])c1O` (stereo not drawn): 300 µM; `Oc1ccc(Nc2nc(-c3ccccc3)cs2)cc1`: 1270 µM. Still for that read-out and setting: the result for `Cc1ccc(O)c(Cc2cc(C)cc(Cc3cc(C)ccc3O)c2O)c1` reads 200 µM. Same read-out and setting: next, `O=C(O)c1ccc(Nc2nc(-c3ccc(O)cc3O)cs2)cc1`: 680 µM; `COc1ccc(Nc2nc(-c3ccccc3O)cs2)cc1`: 40 µM; `CC(=O)N1CCN(C2=NC(=O)/C(=C\c3ccccc3O)S2)CC1`: 700 µM. Consider `Oc1ccc(Nc2nc(-c3ccc(Cl)cc3)cs2)cc1`, for which the IC50 was 1040 µM. In the case of `CC(O)CNCCNCc1ccc(-c2ccccc2F)o1` (stereo not drawn), the IC50 was determined as 1000 µM. Turning to `O=C(O)c1cccc(N2C(=O)/C(=C/c3ccccc3O)SC2=S)c1`, the IC50 was found to be 62 µM. On the same count and under the same terms, the result for `Oc1ccc(Nc2nc(-c3ccc(O)cc3O)cs2)cc1` reads 138 µM; that for `COc1cc(Br)cc(/C=C2/SC(Nc3cccc(C(=O)O)c3)=NC2=O)c1O`, 260 µM.

In the case of `C/C(=N\NC(=O)CCC(=O)Nc1ccccc1C)c1ccc(O)cc1O`, the IC50 came out at 850 µM. On the same count and under the same terms, next, `COc1cccc(NC(=N)Nc2nc(O)cc(CSc3ccccn3)n2)c1`: 330 µM; `O=C(O)c1ccc(Nc2nc(-c3ccc(O)cc3O)cs2)cc1O`: 642 µM.

Turning to `Cc1[nH]nc(-c2ccc(O)cc2O)c1Oc1ccc(C(=O)O)cc1`, the IC50 is 4000 µM. Same read-out and setting: the result for `CCc1cc(-c2n[nH]c(C(=O)O)c2-c2ccc3c(c2)OCO3)c(O)cc1O` reads 4000 µM.

The target in the next test is T4, Alpha-amylase 1A (Homo sapiens) (UniProt P0DUB6).
T4 sequence (whole entry): T1 sequence (P0DUB6 whole entry)
Kind of test: Potency index, ratio of BAS 04880564 IC50 to compound IC50 for human salivary alpha-amylase.
Conditions: not given
On to `Nc1ccc(Nc2nc(-c3ccc(Cl)cc3Cl)cs2)cc1`, for which the Ratio IC50 was found to be 0.51. Same read-out and setting: the result for `O=C1S/C(=C\c2cc(Cl)ccc2O)C(=O)N1Cc1cccc([N+](=O)[O-])c1` reads 2.76; that for `COc1ccc(Nc2nc(-c3ccccc3O)cs2)cc1`, 3.45. The same measure, in the same setting: the result for `O=C(O)c1cccc(N2C(=O)/C(=C/c3ccccc3O)SC2=S)c1` reads 2.22. `COc1cc(Br)cc(/C=C2/SC(Nc3cccc(C(=O)O)c3)=NC2=O)c1O`: the Ratio IC50 is 0.53.

Another test addresses T4, Alpha-amylase 1A (Homo sapiens). The test is described as follows: Competitive inhibition of human salivary alpha-amylase using GalG2CNP as substrate by Lineweaver-Burk plot analysis.
Conditions: not given
The method, boiled down: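 Inhibition mode assigned from Lineweaver-Burk plots. Human salivary α-amylase (2 nM) started reactions containing GalG2CNP (0.75–4 mM) and inhibitor in DMSO, in 50 mM MES pH 6.0 with 5 mM Ca(OAc)2, 51.5 mM NaCl, 152 mM NaN3 at 37°C. Rates from continuous 400 nm absorbance of released CNP.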
In the case of `O=C1S/C(=C\c2cc(Cl)ccc2O)C(=O)N1Cc1cccc([N+](=O)[O-])c1`, the Inhibition mode result is “Active”. On the same count and under the same terms, the result for `Cc1ccc(O)c(Cc2cc(C)cc(Cc3cc(C)ccc3O)c2O)c1` reads “Active”; that for `Oc1ccc(Nc2nc(-c3ccc(O)cc3O)cs2)cc1`, “Active”.
